Folding enthalpy and Tm data for 30 sequences are collected here from the array DNA melting data of Ke et al. (doi:10.1101/2024.01.08.574731).

Data set [1] can be described thus: folding enthalpy; higher = less favourable; fluorescence melt of hairpins on a sequencing array, two-state fit. The following applies: sodium 0.088 M. Summed up:
(§1)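 Hairpins were imaged by Cy3 fluorescence on a sequenced MiSeq flow cell with annealed Cy3 and quencher oligos, in 50 mM Na-HEPES pH 8.0, 25 mM NaCl, in 2.5 °C steps up to 60 °C. Bootstrapped two-state fits of normalised signals gave melting temperature and folding enthalpy. Four replicates were combined by inverse variance, and fitted temperatures were raised by 9.35 °C to match UV melts.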

The nature of data set [2]: melting temperature; fluorescence melt of hairpins on a sequencing array, two-state fit, raised by 9.35 °C to match UV melts. The following applies: sodium 0.088 M. Summed up:
as §1

In the case of GGAGAAGAAATTCTCC ((((((....)))))), in data set [1], the folding enthalpy is -27.7 kcal/mol. The Tm in data set [2] worked out at 47.7 °C.

As for GCCCCCGAAAGGGCTGGC ((((((....)))..))), the folding enthalpy in data set [1] is -16.2 kcal/mol. For the same sequence, the Tm in data set [2] came to 61.8 °C.

As for GATCCATATATGGATC ((((((....)))))), the folding enthalpy in data set [1] is -44.1 kcal/mol. In addition, in data set [2], the Tm stood at 55 °C.

Take GCGTTTCCACGC ((((....)))): the folding enthalpy in data set [1] was -22.6 kcal/mol. Besides, in data set [2], the Tm was 53.5 °C.

For GTCCTACGAAAGTACGAC (((.(((....))).))), the folding enthalpy in data set [1] was -24.9 kcal/mol. In addition, in data set [2], the Tm was 35.2 °C.

GTGGCCGAAAGGCGACAC ((((((....)))..))): the folding enthalpy in data set [1] was -14 kcal/mol. Moreover, the Tm in data set [2] is 57.4 °C.

As for GGGAGGCGAAAGCCACCC (((.(((....))).))), the folding enthalpy in data set [1] was -25.1 kcal/mol. Also, the Tm in data set [2] amounted to 65.6 °C.

As for GTCTGCCCGAAAGGGGAC (((..(((....)))))), the folding enthalpy in data set [1] was -10.9 kcal/mol. Moreover, the Tm in data set [2] was 34.8 °C.

As to GTTTTACGAAAGTACAAC (((.(((....))).))), the folding enthalpy in data set [1] was -25.8 kcal/mol. In data set [2], the Tm was 35.5 °C.

As for GTGGGAGGAAACTCTCAC (((.(((....))).))), in data set [1], the folding enthalpy is -39.1 kcal/mol. Besides, the Tm in data set [2] was found to be 48.7 °C.

With GTTATCGAAAGATAAC ((((((....)))))), in data set [1], the folding enthalpy is -42.8 kcal/mol. Moreover, the Tm in data set [2] was determined as 53.1 °C.

As for GTGCTCCGAAAGGATCAC (((.(((....))).))), in data set [1], the folding enthalpy is -31.9 kcal/mol. Further, the Tm in data set [2] was 50.2 °C.

For the sequence GTAACCGGAAACGATTAC ((((.((....)).)))), the folding enthalpy in data set [1] was -25.3 kcal/mol. Also, in data set [2], the Tm was 36.4 °C.

GCAGCGCGAAAGCACCGC ((.(.((....)).).)): the folding enthalpy in data set [1] is -21.5 kcal/mol. Besides, in data set [2], the Tm stood at 41.3 °C.

Take GGTCGTGGAAACGCGATC (.(((.(....).))).): in data set [1], the folding enthalpy was -26.9 kcal/mol. The Tm in data set [2] is 43.8 °C.

Regarding GCTTGGCGAAAGCCTGGC ((..(((....)))..)), the folding enthalpy in data set [1] is -17.4 kcal/mol. For the same sequence, the Tm in data set [2] was 52.3 °C.

GGGGAGGGAAACCTTCCC (((.(((....))).))): in data set [1], the folding enthalpy was -33 kcal/mol. Moreover, in data set [2], the Tm amounted to 53.4 °C.

On to GTTCGCACGAAAGTGAAC (((..(((....)))))), for which the folding enthalpy in data set [1] was -16.3 kcal/mol. In addition, in data set [2], the Tm was determined as 39 °C.

GCTGAGCGAAAGCTGCGC ((..(((....)))..)): the folding enthalpy in data set [1] is -19 kcal/mol. For the same sequence, in data set [2], the Tm was 54.7 °C.

Regarding GGTTTAGGAAACTAAGCC ((.((((....)))).)), the folding enthalpy in data set [1] is -27.6 kcal/mol. In addition, the Tm in data set [2] was found to be 39.8 °C.

Take GATCTACGTTTAGATC ((((((....)))))): the folding enthalpy in data set [1] was -32.4 kcal/mol. Further, the Tm in data set [2] worked out at 39.1 °C.

Turning to GATCAACCACTTGATC ((((((....)))))), the folding enthalpy in data set [1] is -32.6 kcal/mol. Moreover, in data set [2], the Tm is 42.3 °C.

GCAAGAGGAAACTCTTGC (((((((....))))))): the folding enthalpy in data set [1] was -40.5 kcal/mol. Moreover, the Tm in data set [2] turned out to be 64.9 °C.

With GATCTCGTATGAGATC ((((((....)))))), in data set [1], the folding enthalpy was -46.5 kcal/mol. The Tm in data set [2] was determined as 59.2 °C.

For the sequence GATTATGGAAACATAATC (((((((....))))))), in data set [1], the folding enthalpy was -38.2 kcal/mol. The Tm in data set [2] is 49.1 °C.

On to GAGCTGGGAAACTGGCTC ((((..(....)..)))), for which the folding enthalpy in data set [1] is -27.6 kcal/mol. In data set [2], the Tm worked out at 46.7 °C.

For the sequence GCGTGCGAAAGCATCCGC ((((((....)))..))), in data set [1], the folding enthalpy was -17.3 kcal/mol. The Tm in data set [2] turned out to be 47.6 °C.

Regarding GGTCCTGGAAACAAGACC ((((.((....)).)))), the folding enthalpy in data set [1] is -32.1 kcal/mol. Moreover, the Tm in data set [2] was found to be 36.2 °C.

Regarding GATCCTGTGCAGGATC ((((((....)))))), in data set [1], the folding enthalpy is -43.2 kcal/mol. The Tm in data set [2] is 55 °C.

As to GGAACACGAAAGTGTCC (((.(((....)))))), the folding enthalpy in data set [1] is -23.5 kcal/mol. In data set [2], the Tm was found to be 52 °C.
